Results: ChEMBL document CHEMBL3351334, “Protective effects of resveratrol on hepatotoxicity induced by isoniazid and rifampicin via SIRT1 modulation” (2014)
Activity calls are given as the source filed them. The rule behind the calls is not given here.

Tests used:
Mus musculus [1] = assay: (§1) Hepatoprotective activity against isoniazid-rifampicin induced liver injury in BALB/c mouse assessed as reduction AST level at 100 mg/kg, po bid for 3 days starting 30 mins prior isoniazid-rifampicin administration measured 24 hrs post-last dose of isoniazid-rifampicin relative to control; type: functional; design: scale not given: the % may be the effect or the level left
Method in brief: (§2)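 Serum AST and ALT measured with commercial kits in blood drawn 24 h after the last of three daily oral isoniazid (50 mg/kg) + rifampicin (100 mg/kg) doses. 6 male BALB/c mice per group, mean ± SEM, one-way ANOVA with Newman–Keuls test.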

Mus musculus [2] = assay: Hepatoprotective activity against isoniazid-rifampicin induced liver injury in BALB/c mouse assessed as reduction ALT level at 100 mg/kg, po bid for 3 days starting 30 mins prior isoniazid-rifampicin administration measured 24 hrs post-last dose of isoniazid-rifampicin relative to control; type: functional; design: scale not given: the % may be the effect or the level left; method in brief: as §2
Mus musculus [3] = assay: (§3) Hepatoprotective activity against isoniazid-rifampicin induced liver injury in BALB/c mouse assessed as reversal of GSH depletion at 100 mg/kg, po bid for 3 days starting 30 mins prior isoniazid-rifampicin administration measured 24 hrs post-last dose of isoniazid-rifampicin relative to control; type: functional
Method in brief: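 Reduced glutathione assayed with DTNB. Liver homogenized 1:9 w/v in 0.9% saline, spun 3500g 20 min 4 °C. Supernatant deproteinized with 4% sulfosalicylic acid, spun again, then mixed with 0.1 M phosphate buffer and 0.01 M DTNB. Absorbance at 412 nm. 6 mice/group, mean ± SEM.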

Mus musculus [4] = assay: as §3, with “increase in catalase activity” for “reversal of GSH”; type: functional
Method in brief: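 Liver homogenized 1:9 w/v in 0.9% saline and spun 3500g, 10 min, 4 °C. Supernatant in 50 mM PBS pH 7.0 with 20 mM H2O2 substrate. H2O2 decomposition followed continuously at 240 nm (Aebi method), expressed as mmol H2O2/min/mg protein. n = 6 mice, mean ± SEM.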

Mus musculus [5] = assay: as §1, with “in hepatic myeloperoxidase activity” for “AST level”; type: functional; design: scale not given: the % may be the effect or the level left
Method in brief: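 Neutrophil recruitment estimated from hepatic myeloperoxidase activity (modified Paszcuk method), expressed as OD/mg tissue. Livers collected 24 h after the last oral isoniazid 50 mg/kg + rifampicin 100 mg/kg dose of a 3-day course. 6 male BALB/c mice/group, mean ± SEM.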

Mus musculus [6] = assay: Hepatoprotective activity against isoniazid-rifampicin induced liver injury in BALB/c mouse assessed as reduction in hepatic lesion at 100 mg/kg, po bid for 3 days starting 30 mins prior isoniazid-rifampicin administration measured 24 hrs post-last dose of isoniazid-rifampicin relative to control; type: functional, organism-based; design: dose 100 mg/kg
Method in brief: (§4)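 Liver fixed in 10% formaldehyde and paraffin-embedded. 4 μm sections stained with hematoxylin and eosin, examined by light microscopy by a veterinary pathologist blinded to groups. Tissue taken 24 h after the last of 3 daily oral isoniazid (50 mg/kg) + rifampicin (100 mg/kg) doses.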

Mus musculus [7] = assay: as §1, with “in fatty accumulation” for “AST level”; type: functional, organism-based; design: dose 100 mg/kg; method in brief: as §4
Mus musculus [8] = assay: as §1, with “prevention of liver statosis development” for “reduction AST level”; type: functional, organism-based; design: dose 100 mg/kg; method in brief: as §4
Mus musculus [9] = assay: Hepatoprotective activity against isoniazid-rifampicin induced liver injury in BALB/c mouse assessed as reduction in IL6 level at 100 mg/kg, po bid for 3 days starting 30 mins prior isoniazid-rifampicin administration measured 24 hrs post-last dose of isoniazid-rifampicin relative to control; type: functional, organism-based; design: dose 100 mg/kg
Mus musculus [10] = assay: Hepatoprotective activity against isoniazid-rifampicin induced liver injury in BALB/c mouse assessed as reduction in MCP-1 level at 100 mg/kg, po bid for 3 days starting 30 mins prior isoniazid-rifampicin administration measured 24 hrs post-last dose of isoniazid-rifampicin relative to control; type: functional, organism-based; design: dose 100 mg/kg
Mus musculus [11] = assay: as §1, with “restoration of SIRT1 mRNA” for “reduction AST”; type: functional, organism-based; design: dose 100 mg/kg
Method in brief: (§5)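 Livers taken 24 h after the last of three daily oral isoniazid 50 mg/kg + rifampicin 100 mg/kg doses (in 1% DMSO/saline). Hepatic mRNA measured by qPCR with mouse GAPDH probe as endogenous control, reactions in duplicate, relative expression by the 2ΔΔC method. n = 6 male BALB/c mice/group, mean ± SEM.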

Mus musculus [12] = assay: (§6) Hepatoprotective activity against isoniazid-rifampicin induced liver injury in BALB/c mouse assessed as change in SIRT2 mRNA level at 100 mg/kg, po bid for 3 days starting 30 mins prior isoniazid-rifampicin administration measured 24 hrs post-last dose of isoniazid-rifampicin relative to control; type: functional, organism-based; design: dose 100 mg/kg; method in brief: as §5
Mus musculus [13] = assay: Hepatoprotective activity against isoniazid-rifampicin induced liver injury in BALB/c mouse assessed as change in SIRT3 mRNA level at 100 mg/kg, po bid for 3 days starting 30 mins prior isoniazid-rifampicin administration measured 24 hrs post-last dose of isoniazid-rifampicin relative to control; type: functional, organism-based; design: dose 100 mg/kg; method in brief: as §5
Mus musculus [14] = assay: Hepatoprotective activity against isoniazid-rifampicin induced liver injury in BALB/c mouse assessed as change in SIRT4 mRNA level at 100 mg/kg, po bid for 3 days starting 30 mins prior isoniazid-rifampicin administration measured 24 hrs post-last dose of isoniazid-rifampicin relative to control; type: functional, organism-based; design: dose 100 mg/kg; method in brief: as §5
Mus musculus [15] = assay: Hepatoprotective activity against isoniazid-rifampicin induced liver injury in BALB/c mouse assessed as change in SIRT5 mRNA level at 100 mg/kg, po bid for 3 days starting 30 mins prior isoniazid-rifampicin administration measured 24 hrs post-last dose of isoniazid-rifampicin relative to control; type: functional, organism-based; design: dose 100 mg/kg; method in brief: as §5
Mus musculus [16] = assay: Hepatoprotective activity against isoniazid-rifampicin induced liver injury in BALB/c mouse assessed as change in SIRT6 mRNA level at 100 mg/kg, po bid for 3 days starting 30 mins prior isoniazid-rifampicin administration measured 24 hrs post-last dose of isoniazid-rifampicin relative to control; type: functional, organism-based; design: dose 100 mg/kg; method in brief: as §5
Mus musculus [17] = assay: Hepatoprotective activity against isoniazid-rifampicin induced liver injury in BALB/c mouse assessed as change in SIRT7 mRNA level at 100 mg/kg, po bid for 3 days starting 30 mins prior isoniazid-rifampicin administration measured 24 hrs post-last dose of isoniazid-rifampicin relative to control; type: functional, organism-based; design: dose 100 mg/kg; method in brief: as §5
Mus musculus [18] = assay: as §1, with “in PPAR-gamma mRNA” for “AST”; type: functional, organism-based; design: dose 100 mg/kg; method in brief: as §5
Mus musculus [19] = assay: as §1, with “in PGC-1alpha mRNA” for “AST”; type: functional, organism-based; design: dose 100 mg/kg; method in brief: as §5
Mus musculus [20] = assay: as §6, with “effect on nicotinamide phosphoribosyltransferase” for “change in SIRT2”; type: functional, organism-based; design: dose 100 mg/kg; method in brief: as §5
Mus musculus [21] = assay: Hepatoprotective activity against isoniazid-rifampicin induced liver injury in BALB/c mouse assessed as effect on NAD+ concentration at 100 mg/kg, po bid for 3 days starting 30 mins prior isoniazid-rifampicin administration measured 24 hrs post-last dose of isoniazid-rifampicin relative to control; type: functional, organism-based; design: dose 100 mg/kg
Method in brief: (§7)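 Liver NAD+ and NADH quantified with a commercial colorimetric kit per manufacturer's instructions, reduced product read at 565 nm. Tissue collected 24 h after the final oral isoniazid (50 mg/kg) + rifampicin (100 mg/kg) dose of a 3-day course. 6 male BALB/c mice per group.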

Mus musculus [22] = assay: Hepatoprotective activity against isoniazid-rifampicin induced liver injury in BALB/c mouse assessed as effect on NADH concentration at 100 mg/kg, po bid for 3 days starting 30 mins prior isoniazid-rifampicin administration measured 24 hrs post-last dose of isoniazid-rifampicin relative to control; type: functional, organism-based; design: dose 100 mg/kg; method in brief: as §7
Mus musculus [23] = assay: Hepatoprotective activity against isoniazid-rifampicin induced liver injury in BALB/c mouse assessed as reduction in TNFalpha level at 100 mg/kg, po bid for 3 days starting 30 mins prior isoniazid-rifampicin administration measured 24 hrs post-last dose of isoniazid-rifampicin relative to control; type: functional, organism-based; design: dose 100 mg/kg
Method in brief: (§8)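 Cytokines measured in homogenized liver tissue by flow cytometry (488 nm laser, high-throughput sampler). Tissue from male BALB/c mice 24 h after final oral isoniazid 50 mg/kg + rifampicin 100 mg/kg. n = 6/group, mean ± SEM, one-way ANOVA/Newman–Keuls.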

Mus musculus [24] = assay: Hepatoprotective activity against isoniazid-rifampicin induced liver injury in BALB/c mouse assessed as reduction in IL-12p70 level at 100 mg/kg, po bid for 3 days starting 30 mins prior isoniazid-rifampicin administration measured 24 hrs post-last dose of isoniazid-rifampicin relative to control; type: functional, organism-based; design: dose 100 mg/kg; method in brief: as §8
Mus musculus [25] = assay: Hepatoprotective activity against isoniazid-rifampicin induced liver injury in BALB/c mouse assessed as reduction in IL-10 level at 100 mg/kg, po bid for 3 days starting 30 mins prior isoniazid-rifampicin administration measured 24 hrs post-last dose of isoniazid-rifampicin relative to control; type: functional, organism-based; design: dose 100 mg/kg; method in brief: as §8

Oc1ccc(/C=C/c2cc(O)cc(O)c2)cc1 [RESVERATROL]
Activity (Mus musculus [1]): 36%
Activity (Mus musculus [2]): 58%
Activity (Mus musculus [3]): 89%
Activity (Mus musculus [4]): 34%
Activity (Mus musculus [5]): 19%
Activity (Mus musculus [6]): Active
Activity (Mus musculus [7]): Active
Activity (Mus musculus [8]): Active
Activity (Mus musculus [9]): inactive
Activity (Mus musculus [10]): inactive
Activity (Mus musculus [11]): Active
Activity (Mus musculus [12]): inactive
Activity (Mus musculus [13]): inactive
Activity (Mus musculus [14]): inactive
Activity (Mus musculus [15]): inactive
Activity (Mus musculus [16]): inactive
Activity (Mus musculus [17]): inactive
Activity (Mus musculus [18]): Active
Activity (Mus musculus [19]): Active
Activity (Mus musculus [20]): inactive
Activity (Mus musculus [21]): inactive
Activity (Mus musculus [22]): inactive
Activity (Mus musculus [23]): Active
Activity (Mus musculus [24]): Active
Activity (Mus musculus [25]): Active
